Pf Dd2 growth: P. falciparum Dd2 growth inhibitors, primary screen, SYBR Green fluorescence, single dose replicates; 72 h; active compounds read low; activity change, % at 10 µM; actives 2.3% (n = 94,000); in the data active = activity change below about -80%
IDH1 R132H inh: inhibitors of IDH1 R132H reductase, primary screen, biochemical, plate reader, single point | inhibition, % at 10 µM | actives 0.18% (n = 70,000) | diaphorase/resazurin fluorescence, 60 min | AID 624101, 2012 | Isocitrate dehydrogenase [NADP] cytoplasmic (Homo sapiens), O75874; in the data active = inhibition above about 34%
T cruzi growth: T. cruzi intracellular proliferation inhibitors, primary screen, cell-based, beta-gal Tulahuen parasites, NIH3T3 host, luminescence | T. cruzi beta-gal in NIH3T3, GalScreen luminescence, 90 h | actives 5.9% (n = 77,000) | AID 624255, 2012 | inhibition, % at 8.34 µM;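 active = mean inhibition above about 93%, with at least 55% of replicates each passing it, limit read from the data, passing the limit was not always enough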
KDM4C inh: inhibitors of GASC-1 (KDM4C) histone demethylase, primary screen, biochemical, single concentration HTS | inhibition, % at 12.5 µM | GST-KDM4C 2-372, H3K9me3 peptide, LANCE TR-FRET | actives 0.15% (n = 96,000) | AID 720574, 2013;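 active = mean replicate inhibition above about 25%, with at least 55% of replicates also reaching it, limit read from the data, passing the limit was not always enough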
Target sequence (Q9H3R0 2-372 limits assumed): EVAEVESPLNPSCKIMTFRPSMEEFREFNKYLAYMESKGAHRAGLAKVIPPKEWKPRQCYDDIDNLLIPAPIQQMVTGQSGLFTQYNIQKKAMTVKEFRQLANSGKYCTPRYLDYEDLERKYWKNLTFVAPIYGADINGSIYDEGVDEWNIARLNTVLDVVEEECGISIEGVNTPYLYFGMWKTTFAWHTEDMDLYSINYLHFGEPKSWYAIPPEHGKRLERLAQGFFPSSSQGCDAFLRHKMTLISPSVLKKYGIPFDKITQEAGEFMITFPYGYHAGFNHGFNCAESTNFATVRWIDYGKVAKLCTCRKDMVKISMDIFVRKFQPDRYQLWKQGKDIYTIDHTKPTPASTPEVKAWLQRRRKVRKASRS
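Test system – GST-tagged GASC-1 (JMJD2C) catalytic fragment, aa 2-372 · Medium – HEPES buffer, pH 7.5, plus ascorbate · Reagent – H3K9me3 peptide with Fe(II)/2OG · Compound – one test concentration per compound · Timing – 30 min reaction, 60 min detection, RT · Technique – TR-FRET with Eu antibody and ULight streptavidin, EDTA stop · Read-out basis – inhibition from TR-FRET ratio decrease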
Large screens that a line does not name were inactive; ! = not active in a repeat. Sampled rows, rich in hits. Any-hit rate of the full collection: about 5.9%.

C[C@@H]1CN([C@@H](C)CO)C(=O)c2cc(NC(=O)C3CCCCC3)ccc2O[C@@H]1CN(C)Cc1ccc(C(=O)Nc2ccccc2N)cc1	Pf Dd2 growth -89 (no result: IDH1 R132H inh)
C[C@H](CO)N1C[C@H](C)[C@@H](CN(C)Cc2ccccc2)OCCCC[C@H](C)Oc2ccc(NS(=O)(=O)c3ccc(Cl)cc3)cc2C1=O	none (no result: IDH1 R132H inh)
CCOc1ccccc1CNc1nc2nc(C)c(Cl)c(C)n2n1	none (no result: Pf Dd2 growth, T cruzi growth, KDM4C inh)
Cc1noc(C)c1S(=O)(=O)N(C)C[C@@H]1OCCCC[C@H](C)Oc2ccc(NC(=O)c3ccccc3)cc2C(=O)N([C@@H](C)CO)C[C@H]1C	Pf Dd2 growth -88.0 (no result: IDH1 R132H inh)
Cc1ccc(S(=O)(=O)N(C)C[C@H]2Oc3cc(C4=CCCC4)ccc3S(=O)(=O)N([C@H](C)CO)C[C@H]2C)cc1	none (no result: T cruzi growth)
COc1ccccc1S(=O)(=O)N(C)C[C@H]1Oc2cc(C#CCC3CCCC3)ccc2S(=O)(=O)N([C@H](C)CO)C[C@@H]1C	none (no result: T cruzi growth)
C/C=C1/[C@H](O[C@@H]2O[C@H](CO)[C@@H](O)[C@H](O)[C@H]2O)OC=C(C(=O)OC)[C@H]1CC(=O)OCCc1ccc(O)cc1	none (no result: Pf Dd2 growth, T cruzi growth, KDM4C inh)
COc1ccc2c3c([nH]c2c1)[C@@H](CO)N(C(=O)c1cccc(F)c1)CC31CCN(C(=O)c2ccccc2)CC1	Pf Dd2 growth -88 (no result: IDH1 R132H inh, T cruzi growth)
N#Cc1ccc(-c2ccc(C3[C@@H]4CN(C(=O)C5CC5)C[C@H]3N4)cc2)cc1 (stereo not given in full)	Pf Dd2 growth -88! (no result: IDH1 R132H inh, T cruzi growth)
CCCNC(=O)c1cc2c(c(-c3cccc(-c4cc5ccccc5o4)c3)n1)[C@H](CCO)N(C(=O)NC(C)C)C2	Pf Dd2 growth -93 (no result: IDH1 R132H inh, T cruzi growth)
CN([NH2+][O-])c1cc(O)ccc1O	IDH1 R132H inh 69 (no result: Pf Dd2 growth, T cruzi growth, KDM4C inh)
COc1ccc(-c2nnc(SCC(N)=O)n2-c2cccc(C(F)(F)F)c2)cc1OC	none (no result: Pf Dd2 growth, T cruzi growth, KDM4C inh)
C[C@@H]1CN([C@@H](C)CO)C(=O)c2cc(Br)cnc2O[C@@H]1CN(C)C(=O)C1CCOCC1	KDM4C inh 38.8
N#C[C@@H]1[C@H](c2ccc(C3=CCCCC3)cc2)[C@H](CO)N1S(=O)(=O)c1ccccc1	none (no result: IDH1 R132H inh)
COC(=O)c1cn(CC(=O)NCC2CCCO2)c2ccccc12 (stereo not given)	none (no result: Pf Dd2 growth, T cruzi growth, KDM4C inh)
O=C(CCCN1C(=O)c2ccccc2C1=O)Nc1ccc(F)c(Cl)c1	none (no result: Pf Dd2 growth, T cruzi growth, KDM4C inh)
CCCC#Cc1ccc2c(c1)O[C@H](CN(C)Cc1cncnc1)[C@@H](C)CN([C@H](C)CO)S2(=O)=O	none
O=C(CSc1nc(-c2ccccc2)c(-c2ccccc2)[nH]1)Nc1ccccc1F	none (no result: Pf Dd2 growth, T cruzi growth, KDM4C inh)
O=C(CCCC(=O)Nc1cc(C(F)(F)F)ccc1Cl)Nc1cc(C(F)(F)F)ccc1Cl	none (no result: Pf Dd2 growth, T cruzi growth, KDM4C inh)
O=C(c1ccccc1)c1cc(Br)ccc1NC(=O)C1CC=CCC1C(=O)O (stereo not given)	none (no result: Pf Dd2 growth, T cruzi growth, KDM4C inh)
COC(=O)c1cc(NC(=O)COc2ccccc2OC)cc(C(=O)OC)c1	none (no result: Pf Dd2 growth, T cruzi growth, KDM4C inh)
COc1cccc(-c2cccc(-c3nc(C(=O)NCc4ccc(Oc5ccccc5)cc4)cc4c3[C@@H](CCO)N(S(=O)C(C)(C)C)C4)c2)c1 (stereo not given in full)	Pf Dd2 growth -84 (no result: IDH1 R132H inh, T cruzi growth)
C[C@H](CO)N1C[C@H](C)[C@@H](CN(C)S(=O)(=O)c2ccc(Cl)cc2)Oc2ccc(NC(=O)CCCCCC(=O)Nc3ccccc3N)cc2C1=O	Pf Dd2 growth -86 (no result: T cruzi growth)
COc1ccc2c3c([nH]c2c1)[C@H](CO)N(C(=O)CN(C)C)CC31CCN(Cc2ccccc2)CC1	Pf Dd2 growth -82.0 (no result: IDH1 R132H inh, T cruzi growth)
C[C@H](CO)N1C[C@H](C)[C@H](CN(C)Cc2ccc(C(=O)Nc3ccccc3N)cc2)OCCCC[C@H](C)Oc2ccc(NC(=O)C3CCCCC3)cc2C1=O	Pf Dd2 growth -92 (no result: T cruzi growth)
C[C@@H]1CCCCO[C@@H](CN(C)Cc2ccc(C(F)(F)F)cc2)[C@@H](C)CN([C@H](C)CO)C(=O)c2cc(NC(=O)C3CCCCC3)ccc2O1	none
Cc1ccc(NCC(O)CSc2nc3c(cc2C#N)CCCC3)cc1 (stereo not given)	none (no result: Pf Dd2 growth, T cruzi growth, KDM4C inh)
C[C@@H]1CCCCO[C@H](CN(C)CC2CC2)[C@H](C)CN([C@H](C)CO)C(=O)c2cc(NC(=O)c3ccccc3)ccc2O1	Pf Dd2 growth -81 (no result: IDH1 R132H inh)
CCC(Oc1ccccc1)C(=O)Nc1cc2oc3ccccc3c2cc1OC (stereo not given)	none (no result: Pf Dd2 growth, T cruzi growth, KDM4C inh)
COc1ccc2c3c([nH]c2c1)[C@@H](CO)N(Cc1ccccc1F)CC31CN(C(=O)C2CCC2)C1	Pf Dd2 growth -92 (no result: IDH1 R132H inh, T cruzi growth)

Bioassay records (PubChem)
